Most compounds without a hit are left out; they make up all but 5.9% or so of the library.
T cruzi growth = inhibitors of T. cruzi proliferation; T. cruzi beta-gal in NIH3T3, GalScreen luminescence, 90 h; inhibition, % at 8.34 µM; hit rate 5.9% among 77,000; AID 624255;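 active = mean inhibition above about 93%, with at least 55% of replicates each passing it, limit read from the data, passing the limit was not always enough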
KDM4C inh = blocks human GASC-1 (KDM4C) demethylase activity. Q9H3R0. GST-KDM4C 2-372, H3K9me3 peptide, LANCE TR-FRET. inhibition, % at 12.5 µM. hit rate 0.15% among 96,000;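 active = mean replicate inhibition above about 25%, with at least 55% of replicates also reaching it, limit read from the data, passing the limit was not always enough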
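System: N-terminal GST-fused human GASC-1 (KDM4C) fragment, residues 2-372; amount: enzyme final amount 10 nM; incubation: reaction 30 min RT, detection step 1 h RT; medium: HEPES buffer, pH 7.5, plus ascorbate; technique: LANCE TR-FRET, Eu antibody, ULight-streptavidin, EDTA, ex 340 nm, em 618/671 nm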
IDH1 R132H inh = inhibitors of human IDH1 R132H | IDH1 R132H reductase, diaphorase/resazurin fluorescence, 60 min | inhibition, % at 10 µM | hit rate 0.18% among 70,000 | AID 624101; in the data active = inhibition above about 34%;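 also: 0% = DMSO and 100% = no enzyme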
Target sequence (O75874 whole entry R132H): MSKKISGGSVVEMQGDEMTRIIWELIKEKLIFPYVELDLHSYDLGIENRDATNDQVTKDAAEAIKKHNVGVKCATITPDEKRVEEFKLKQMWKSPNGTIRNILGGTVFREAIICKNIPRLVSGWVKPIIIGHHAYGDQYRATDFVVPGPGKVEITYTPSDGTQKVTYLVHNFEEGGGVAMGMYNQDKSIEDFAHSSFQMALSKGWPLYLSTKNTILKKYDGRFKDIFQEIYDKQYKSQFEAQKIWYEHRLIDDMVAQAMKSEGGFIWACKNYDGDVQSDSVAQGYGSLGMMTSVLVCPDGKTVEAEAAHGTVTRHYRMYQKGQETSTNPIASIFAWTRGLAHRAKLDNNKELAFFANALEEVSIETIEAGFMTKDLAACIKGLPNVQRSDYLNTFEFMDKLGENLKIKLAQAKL
Pf Dd2 growth = P. falciparum Dd2 growth inhibition; AID 1159554; hit rate 2.3% among 94,000; SYBR Green, 72 h; hits give low values; activity change, % at 10 µM; in the data active = activity change below about -80%
An asterisk follows results filed as active; ! = repeats disagree.

Screening C[C@@H]1CCCCO[C@H](CN(C)Cc2ccccc2)[C@@H](C)CN([C@H](C)CO)C(=O)c2cc(NC(=O)Nc3ccc(F)cc3)ccc2O1 returned T cruzi growth 66, KDM4C inh -1, IDH1 R132H inh 13 and Pf Dd2 growth 26.
Screening COc1ccc(S(=O)(=O)Nc2ccc3c(c2)C(=O)N([C@H](C)CO)C[C@H](C)[C@H](CN(C)CC2CCCCC2)OCCCC[C@H](C)O3)cc1 returned T cruzi growth 75, KDM4C inh -1, IDH1 R132H inh -1 and Pf Dd2 growth -79.
`C[C@@H]1CN([C@@H](C)CO)C(=O)Cc2cc(NC(=O)c3ccncc3)ccc2O[C@@H]1CN(C)Cc1ccc(-c2ccccc2)cc1` gave T cruzi growth 48, KDM4C inh -1, IDH1 R132H inh 0 and Pf Dd2 growth -26.
Screening C[C@H]1CN([C@@H](C)CO)C(=O)c2cccc(NS(=O)(=O)c3cccs3)c2O[C@@H]1CN(C)Cc1ccc(C(F)(F)F)cc1 returned T cruzi growth 28, KDM4C inh -2, IDH1 R132H inh 1 and Pf Dd2 growth -32.
Screening C[C@H](CO)N1C[C@H](C)[C@@H](CN(C)C(=O)Nc2ccc3c(c2)OCO3)OCCCC[C@H](C)Oc2ccc(NS(=O)(=O)c3ccccc3)cc2C1=O returned T cruzi growth 30, KDM4C inh 0, IDH1 R132H inh 0 and Pf Dd2 growth -19.
Screening C[C@@H]1CN([C@H](C)CO)C(=O)c2cccc(NC(=O)CCCCCC(=O)Nc3ccccc3N)c2O[C@@H]1CN(C)S(=O)(=O)c1ccc(Cl)cc1 returned T cruzi growth 87, KDM4C inh 0, IDH1 R132H inh 0 and Pf Dd2 growth -88*.
For COc1ccc(NC(=O)Nc2ccc3c(c2)C(=O)N([C@H](C)CO)C[C@H](C)[C@H](CN(C)Cc2ccc(C(=O)Nc4ccccc4N)cc2)OCCCC[C@@H](C)O3)cc1 the results were KDM4C inh 2, IDH1 R132H inh 0 and Pf Dd2 growth -87*.
Screening C[C@@H]1CCCCO[C@H](CN(C)S(=O)(=O)c2cccs2)[C@@H](C)CN([C@@H](C)CO)C(=O)c2cc(NC(=O)Nc3ccc(C(F)(F)F)cc3)ccc2O1 returned T cruzi growth 94, KDM4C inh -3 and Pf Dd2 growth -87*.
For Cc1noc(C)c1S(=O)(=O)Nc1ccc2c(c1)CC(=O)N([C@@H](C)CO)C[C@@H](C)[C@@H](CN(C)Cc1ccc(C(=O)Nc3ccccc3N)cc1)O2 the results were KDM4C inh 1 and Pf Dd2 growth -93*.
`C[C@@H]1CN([C@H](C)CO)C(=O)c2c(c3ccccc3n2C)-c2ccccc2CO[C@@H]1CN(C)C(=O)Nc1ccc(-c2ccccc2)cc1` gave KDM4C inh -5 and Pf Dd2 growth -83*.
For Cc1sc2ncn(CC(=O)NCc3ccco3)c(=O)c2c1C the results were IDH1 R132H inh 0.
Screening O=C(Nc1c(Cl)cc(Cl)cc1C(=O)NCCN1CCOCC1)c1cccc([N+](=O)[O-])c1 returned IDH1 R132H inh 1.
`COc1ccc2c3c(n(C)c2c1)[C@H](CO)NCC31CCN(Cc2ccc(-c3ccccn3)cc2)CC1` gave KDM4C inh -1 and Pf Dd2 growth -88*.
Screening O=C(Nc1cc(F)ccc1F)N1CC(=O)N2[C@H](CO)[C@@H](c3ccc(C#CC4CCCCC4)cc3)[C@@H]2C1 returned KDM4C inh -4 and Pf Dd2 growth -82*.
For O=C(C[C@H]1CC[C@H]2[C@@H](COC[C@@H](O)CN2S(=O)(=O)c2ccccc2)O1)Nc1ccc(-c2ccccc2)cc1 the results were T cruzi growth 88, KDM4C inh 2 and Pf Dd2 growth -14.
`O=C(C[C@H]1C=C[C@H](NC(=O)C2CCOCC2)[C@H](CO)O1)NCCc1cscn1` gave T cruzi growth 28, KDM4C inh 0, IDH1 R132H inh 0 and Pf Dd2 growth -6.
Screening Cc1ccc(S(=O)(=O)Nc2ccc3c(c2)CC(=O)N([C@H](C)CO)C[C@H](C)[C@@H](CN(C)C(=O)Nc2ccc(F)cc2)O3)cc1 returned T cruzi growth 38, KDM4C inh 0, IDH1 R132H inh -13 and Pf Dd2 growth 28.
Screening C[C@H](CO)N1C[C@H](C)[C@H](CN(C)C(=O)C2CCCCC2)OCCCC[C@H](C)Oc2ccc(NS(=O)(=O)c3ccc(Cl)cc3)cc2C1=O returned T cruzi growth 94, KDM4C inh -1 and Pf Dd2 growth 4.
For COc1ccc2c3c([nH]c2c1)[C@H](CO)N(S(C)(=O)=O)CC31CCN(C(=O)c2cccnc2)CC1 the results were KDM4C inh 0 and Pf Dd2 growth 29.
For CCNC(=O)[C@H]1[C@H](CO)[C@H]2Cn3c(ccc(-c4cccc(F)c4)c3=O)[C@H]2N1CC1CCOCC1 the results were T cruzi growth 71, KDM4C inh 1 and Pf Dd2 growth 11.
C[C@@H]1CN([C@@H](C)CO)C(=O)c2c(c3ccccc3n2C)-c2ccccc2CO[C@@H]1CN(C)C(=O)Nc1ccc(-c2ccccc2)cc1 was read as KDM4C inh -2 and Pf Dd2 growth -88*.
`C[C@H]1CN([C@@H](C)CO)C(=O)c2c(c3ccccc3n2C)-c2ccccc2CO[C@H]1CN(C)S(=O)(=O)c1ccccc1` gave T cruzi growth 65, KDM4C inh -1 and Pf Dd2 growth -84*.
Screening C[C@H](CO)N1C[C@H](C)[C@@H](CN(C)Cc2ccccc2)Oc2ccc(NC(=O)Cc3cn(C)c4ccccc34)cc2CC1=O returned T cruzi growth 70, KDM4C inh -3, IDH1 R132H inh 0 and Pf Dd2 growth -82*.
C[C@@H]1CN([C@@H](C)CO)C(=O)c2cc(NC(=O)C3CCCCC3)ccc2O[C@@H](C)CCCCO[C@@H]1CN(C)C(=O)Nc1ccc2c(c1)OCO2 was read as T cruzi growth 44, KDM4C inh -1 and Pf Dd2 growth -83*.
`C=N[C@@H](C(=O)N[C@@H]1C(=O)N2[C@@H]1SC(C)(C)[C@@H]2C(=O)O)c1ccccc1` gave IDH1 R132H inh 0.
Screening COCC#Cc1ccc([C@H]2[C@H](CO)N3C(=O)CN(C(=O)CN4CCOCC4)C[C@@H]23)cc1 returned KDM4C inh 2 and Pf Dd2 growth -85*.
`COc1ccc(NC(=O)Nc2ccc3c(c2)C(=O)N([C@H](C)CO)C[C@H](C)[C@@H](CN(C)S(=O)(=O)c2cccs2)O3)cc1` gave T cruzi growth 0, KDM4C inh -1, IDH1 R132H inh 0 and Pf Dd2 growth -11.
Screening COc1ccc(OCC(=O)Nc2ccc3oc(-c4cccc(I)c4)nc3c2)cc1 returned IDH1 R132H inh 0.
Screening C[C@H](CO)N1C[C@H](C)[C@H](CN(C)C(=O)c2ccc(F)cc2)OCc2ccccc2-c2c(n(C)c3ccccc23)C1=O returned T cruzi growth 60, KDM4C inh -2, IDH1 R132H inh 0 and Pf Dd2 growth -86*.
`COc1ccc(S(=O)(=O)Nc2ccc3c(c2)C(=O)N([C@H](C)CO)C[C@@H](C)[C@@H](CN(C)S(=O)(=O)c2ccc(Cl)cc2)OCCCC[C@@H](C)O3)cc1` gave T cruzi growth 91, KDM4C inh -4 and Pf Dd2 growth -89*.

Assay outcomes as filed in PubChem BioAssay.
